What was measured:
SK-OV-3 = assay: Growth inhibition of human SKOV3 cells after 48 hrs by sulforhodamine B assay; format: functional; details: SK-OV-3, 48 h
How it was run: (§1)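 Panel of 60 human cancer cell lines; for each compound, dose–response curves per cell line measured at a minimum of five concentrations at 10-fold dilutions. Cells exposed continuously to drug for 48 h, and growth was read out by sulforhodamine B staining.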

SN12C = assay: Growth inhibition of human SN12C cells after 48 hrs by sulforhodamine B assay; format: functional; how it was run: as §1
SW-620 = assay: Growth inhibition of human SW620 cells after 48 hrs by sulforhodamine B assay; format: functional; details: SW-620, 48 h; how it was run: as §1
SK-MEL-28 = assay: Growth inhibition of human SK-MEL-28 cells after 48 hrs by sulforhodamine B assay; format: functional; details: SK-MEL-28, 48 h; how it was run: as §1
MDA-MB-231 = assay: Growth inhibition of human MDA-MB-231 cells after 48 hrs by sulforhodamine B assay; format: functional; details: MDA-MB-231, 48 h; how it was run: as §1
SR = assay: Growth inhibition of human SR cells after 48 hrs by sulforhodamine B assay; format: functional; how it was run: as §1
HOP-62 = assay: Growth inhibition of human HOP62 cells after 48 hrs by sulforhodamine B assay; format: functional; details: HOP-62, 48 h; how it was run: as §1
A-375 [1] = assay: Cell cycle arrest in human A375 cells assessed as accumulation at G2/M phase at 2 uM after 24 hrs using propidium iodide staining by flow cytometry; format: functional
How it was run: (§2)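 A375 cells (5×10^5) grown 24 h, then exposed to compound 24 h (DMSO control). Trypsin–EDTA harvest, fixed in ice-cold 70% ethanol at 4 °C 30 min, RNase A 37 °C 30 min, propidium iodide staining. DNA content measured by flow cytometry on 20,000 events, gated as sub-G1/G0, G1, S and G2/M.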

NCI/ADR-RES = assay: Growth inhibition of human NCI/ADR-RES cells after 48 hrs by sulforhodamine B assay; format: functional; how it was run: as §1
SNB-19 = assay: Growth inhibition of human SNB19 cells after 48 hrs by sulforhodamine B assay; format: functional; details: SNB-19, 48 h; how it was run: as §1
Calf thymus DNA = assay: Binding affinity to calf thymus duplex-form DNA assessed as melting temperature at 1:5 compound/DNA ratio after 18 hrs; format: nucleic-acid assay; details: Bos taurus
NCI-H226 = assay: Growth inhibition of human NCI-H226 cells after 48 hrs by sulforhodamine B assay; format: functional; details: NCI-H226, 48 h; how it was run: as §1
SF-268 = assay: Growth inhibition of human SF268 cells after 48 hrs by sulforhodamine B assay; format: functional; details: SF-268, 48 h; how it was run: as §1
HCT-15 = assay: Growth inhibition of human HCT15 cells after 48 hrs by sulforhodamine B assay; format: functional; details: HCT-15, 48 h; how it was run: as §1
NCI-H522 = assay: Growth inhibition of human NCI-H522 cells after 48 hrs by sulforhodamine B assay; format: functional; details: NCI-H522, 48 h; how it was run: as §1
MDA-MB-435 = assay: Growth inhibition of human MDA-MB-435 cells after 48 hrs by sulforhodamine B assay; format: functional; details: MDA-MB-435, 48 h; how it was run: as §1
A549 = assay: Growth inhibition of human A549 cells after 48 hrs by sulforhodamine B assay; format: functional; details: A549, 48 h
How it was run: (§3)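 Dose–response in each cell line over at least five concentrations at 10-fold dilutions, with 48 h continuous exposure and sulforhodamine B read-out.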

OVCAR-8 = assay: Growth inhibition of human OVCAR8 cells after 48 hrs by sulforhodamine B assay; format: functional; details: OVCAR-8, 48 h; how it was run: as §1
KM12 = assay: Growth inhibition of human KM12 cells after 48 hrs by sulforhodamine B assay; format: functional; details: KM12, 48 h; how it was run: as §1
SK-MEL-2 = assay: Growth inhibition of human SK-MEL-2 cells after 48 hrs by sulforhodamine B assay; format: functional; details: SK-MEL-2, 48 h; how it was run: as §1
NCI-H460 = assay: Growth inhibition of human NCI-H460 cells after 48 hrs by sulforhodamine B assay; format: functional; details: NCI-H460, 48 h; how it was run: as §1
SF-539 = assay: Growth inhibition of human SF539 cells after 48 hrs by sulforhodamine B assay; format: functional; details: SF-539, 48 h; how it was run: as §1
SK-MEL-5 = assay: Growth inhibition of human SK-MEL-5 cells after 48 hrs by sulforhodamine B assay; format: functional; details: SK-MEL-5, 48 h; how it was run: as §1
A498 = assay: Growth inhibition of human A498 cells after 48 hrs by sulforhodamine B assay; format: functional; details: A498, 48 h; how it was run: as §3
OVCAR-3 = assay: Growth inhibition of human OVCAR-3 cells after 48 hrs by sulforhodamine B assay; format: functional; details: OVCAR-3, 48 h; how it was run: as §1
RXF 393 = assay: Growth inhibition of human RXF393 cells after 48 hrs by sulforhodamine B assay; format: functional; details: RXF 393, 48 h; how it was run: as §1
M14 = assay: Growth inhibition of human M14 cells after 48 hrs by sulforhodamine B assay; format: functional; details: M14, 48 h; how it was run: as §1
Hs-578T = assay: Growth inhibition of human Hs 578T cells after 48 hrs by sulforhodamine B assay; format: functional; how it was run: as §1
IGROV-1 = assay: Growth inhibition of human IGROV1 cells after 48 hrs by sulforhodamine B assay; format: functional; details: IGROV-1, 48 h; how it was run: as §1
OVCAR-5 = assay: Growth inhibition of human OVCAR5 cells after 48 hrs by sulforhodamine B assay; format: functional; details: OVCAR-5, 48 h; how it was run: as §1
[2] = Growth inhibition of human […] cells after 48 hrs by sulforhodamine B assay; format: functional; how it was run: as §1
MOLT-4 = assay: Growth inhibition of human MOLT4 cells after 48 hrs by sulforhodamine B assay; format: functional; details: MOLT-4, 48 h; how it was run: as §1
Malme-3M = assay: Growth inhibition of human MALME-3M cells after 48 hrs by sulforhodamine B assay; format: functional; how it was run: as §1
SF-295 = assay: Growth inhibition of human SF295 cells after 48 hrs by sulforhodamine B assay; format: functional; details: SF-295, 48 h; how it was run: as §1
PC-3 = assay: Growth inhibition of human PC3 cells after 48 hrs by sulforhodamine B assay; format: functional; details: PC-3, 48 h; how it was run: as §1
OVCAR-4 = assay: Growth inhibition of human OVCAR4 cells after 48 hrs by sulforhodamine B assay; format: functional; details: OVCAR-4, 48 h; how it was run: as §1
U-251 = assay: Growth inhibition of human U251 cells after 48 hrs by sulforhodamine B assay; format: functional; details: U-251, 48 h; how it was run: as §1
A-375 [3] = assay: Cell cycle arrest in human A375 cells assessed as accumulation at G0 phase at 2 uM after 24 hrs using propidium iodide staining by flow cytometry; format: functional; how it was run: as §2
A-375 [4] = assay: Cell cycle arrest in human A375 cells assessed as accumulation at G0/G1 phase at 2 uM after 24 hrs using propidium iodide staining by flow cytometry; format: functional; how it was run: as §2
HCT-116 = assay: Growth inhibition of human HCT116 cells after 48 hrs by sulforhodamine B assay; format: functional; details: HCT-116, 48 h; how it was run: as §1
K562 = assay: Growth inhibition of human K562 cells after 48 hrs by sulforhodamine B assay; format: functional; details: K562, 48 h; how it was run: as §1
EKVX = assay: Growth inhibition of human EKVX cells after 48 hrs by sulforhodamine B assay; format: functional; how it was run: as §3
UACC-257 = assay: Growth inhibition of human UACC257 cells after 48 hrs by sulforhodamine B assay; format: functional; details: UACC-257, 48 h; how it was run: as §1
LOX IMVI = assay: Growth inhibition of human LOXIMVI cells after 48 hrs by sulforhodamine B assay; format: functional; how it was run: as §1

## COc1cc(-c2nc3ccccc3s2)ccc1OCCCCCOc1cc2c(cc1OC)C(=O)N1CCC[C@H]1C=N2
SK-OV-3
  GI50: 178 nM
SN12C
  GI50: 200 nM
SW-620
  GI50: 56.2 nM
SK-MEL-28
  GI50: 331 nM
MDA-MB-231
  GI50: 89.1 nM
SR
  GI50: 17.4 nM
HOP-62
  GI50: 45.7 nM
A-375 [1]
  Activity: 3.1%
NCI/ADR-RES
  GI50: 269 nM
SNB-19
  GI50: 219 nM
Calf thymus DNA
  ΔTm: 6.3 °C
NCI-H226
  GI50: 214 nM
SF-268
  GI50: 347 nM
HCT-15
  GI50: 224 nM
NCI-H522
  GI50: 41.7 nM
MDA-MB-435
  GI50: 85.1 nM
A549
  GI50: 240 nM
OVCAR-8
  GI50: 141 nM
KM12
  GI50: 166 nM
SK-MEL-2
  GI50: 178 nM
NCI-H460
  GI50: 39.8 nM
SF-539
  GI50: 39.8 nM
SK-MEL-5
  GI50: 24.6 nM
A498
  GI50: 174 nM
OVCAR-3
  GI50: 97.7 nM
RXF 393
  GI50: 51.3 nM
M14
  GI50: 39.8 nM
Hs-578T
  GI50: 141 nM
IGROV-1
  GI50: 347 nM
OVCAR-5
  GI50: 70.8 nM
[2]
  GI50: 74.1 nM
MOLT-4
  GI50: 43.6 nM
Malme-3M
  GI50: 145 nM
SF-295
  GI50: 67.6 nM
PC-3
  GI50: 41.7 nM
OVCAR-4
  GI50: 288 nM
U-251
  GI50: 33.9 nM
A-375 [3]
  Activity: 26.75%
A-375 [4]
  Activity: 93.79%
HCT-116
  GI50: 38.9 nM
K562
  GI50: 20.4 nM
EKVX
  GI50: 204 nM
UACC-257
  GI50: 186 nM
LOX IMVI
  GI50: 18.2 nM

## COc1cc2c(cc1OCCCCC(=O)Nc1ccc(-c3nc4ccccc4s3)cc1)N=C[C@@H]1CCCN1C2=O
SK-OV-3
  GI50: 4470 nM
SN12C
  GI50: 2820 nM
SW-620
  GI50: 1620 nM
SK-MEL-28
  GI50: 2240 nM
MDA-MB-231
  GI50: 2090 nM
SR
  GI50: 550 nM
HOP-62
  GI50: 2450 nM
A-375 [1]
  Activity: 5.41%
NCI/ADR-RES
  GI50: 11000 nM
SNB-19
  GI50: 2690 nM
Calf thymus DNA
  ΔTm: 0.5 °C
NCI-H226
  GI50: 2880 nM
SF-268
  GI50: 2040 nM
HCT-15
  GI50: 2820 nM
NCI-H522
  GI50: 977 nM
MDA-MB-435
  GI50: 1780 nM
A549
  GI50: 3390 nM
OVCAR-8
  GI50: 1550 nM
KM12
  GI50: 2950 nM
SK-MEL-2
  GI50: 1950 nM
NCI-H460
  GI50: 1660 nM
SF-539
  GI50: 1580 nM
SK-MEL-5
  GI50: 1780 nM
A498
  GI50: 1860 nM
OVCAR-3
  GI50: 1860 nM
RXF 393
  GI50: 1620 nM
M14
  GI50: 1550 nM
Hs-578T
  GI50: 2750 nM
IGROV-1
  GI50: 692 nM
OVCAR-5
  GI50: 3550 nM
[2]
  GI50: 1450 nM
MOLT-4
  GI50: 1620 nM
Malme-3M
  GI50: 1910 nM
SF-295
  GI50: 550 nM
PC-3
  GI50: 2040 nM
OVCAR-4
  GI50: 2820 nM
U-251
  GI50: 1910 nM
A-375 [3]
  Activity: 15.1%
A-375 [4]
  Activity: 88.44%
HCT-116
  GI50: 1860 nM
K562
  GI50: 1740 nM
EKVX
  GI50: 2450 nM
UACC-257
  GI50: 1740 nM
LOX IMVI
  GI50: 1550 nM
